Measurements: ChEMBL document CHEMBL1153946, “Oxadiazole-diarylpyrazole 4-carboxamides as cannabinoid CB1 receptor ligands” (Bioorg Med Chem Lett, 2009)

Assays:
Cannabinoid receptor 1 = Cannabinoid receptor 1 (Rattus norvegicus, UniProt P20272); test: Displacement of [3H]CP-55940 from cannabinoid CB1 receptor in Sprague-Dawley rat cerebellar membrane by liquid scintillation spectrometry; parameters: species or system Cerebellum
Outline: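 Membranes from cerebella of male Sprague-Dawley rats (200–300 g), homogenized in TME (50 mM Tris-HCl, 1 mM EDTA, 3 mM MgCl₂, pH 7.4), spun 48,000g 30 min at 4 °C, resuspended, stored at −70 °C. Incubated 1 h at 30 °C with radioligand in TME plus 0.5% fatty-acid-free BSA. Filtered on PEI-soaked GF/B and washed; IC50 by nonlinear regression.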

CHO-K1 = test: Selectivity ratio of IC50 for human recombinant cannabinoid CB2 receptor expressed in CHOK1 cells to IC50 for cannabinoid CB1 receptor in Sprague-Dawley rat cerebellar membrane
Cannabinoid receptor 2 = Cannabinoid receptor 2 (Homo sapiens, UniProt P34972); test: Displacement of [3H]WIN-55212-2 from human recombinant cannabinoid CB2 receptor expressed in CHOK1 cells by liquid scintillation spectrometry; assay type: cell-based, CHO-K1
Cannabinoid receptor 2, sequence (P34972 whole entry): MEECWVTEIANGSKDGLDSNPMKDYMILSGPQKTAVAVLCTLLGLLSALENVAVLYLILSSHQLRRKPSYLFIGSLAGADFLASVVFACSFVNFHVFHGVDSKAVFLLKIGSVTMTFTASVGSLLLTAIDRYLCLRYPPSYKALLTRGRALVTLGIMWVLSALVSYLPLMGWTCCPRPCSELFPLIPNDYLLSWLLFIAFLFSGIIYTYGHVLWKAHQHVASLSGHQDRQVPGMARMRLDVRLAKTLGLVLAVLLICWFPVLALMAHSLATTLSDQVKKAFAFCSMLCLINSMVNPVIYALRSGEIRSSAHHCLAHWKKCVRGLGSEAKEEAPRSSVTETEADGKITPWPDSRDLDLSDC
Outline: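 CHO K-1 cells transfected with human CB2; membranes prepared as for brain tissue. Competition with 3 nM [3H]WIN55,212-2 in TME buffer (pH 7.4) with 0.5% fatty-acid-free BSA, 1 h at 30 °C. Filtered on 0.1% PEI-soaked GF/B, washed five times with ice-cold buffer plus 0.1% BSA, and counted by scintillation. IC50 by nonlinear regression.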

Cannabinoid receptor 1, sequence (P20272 whole entry): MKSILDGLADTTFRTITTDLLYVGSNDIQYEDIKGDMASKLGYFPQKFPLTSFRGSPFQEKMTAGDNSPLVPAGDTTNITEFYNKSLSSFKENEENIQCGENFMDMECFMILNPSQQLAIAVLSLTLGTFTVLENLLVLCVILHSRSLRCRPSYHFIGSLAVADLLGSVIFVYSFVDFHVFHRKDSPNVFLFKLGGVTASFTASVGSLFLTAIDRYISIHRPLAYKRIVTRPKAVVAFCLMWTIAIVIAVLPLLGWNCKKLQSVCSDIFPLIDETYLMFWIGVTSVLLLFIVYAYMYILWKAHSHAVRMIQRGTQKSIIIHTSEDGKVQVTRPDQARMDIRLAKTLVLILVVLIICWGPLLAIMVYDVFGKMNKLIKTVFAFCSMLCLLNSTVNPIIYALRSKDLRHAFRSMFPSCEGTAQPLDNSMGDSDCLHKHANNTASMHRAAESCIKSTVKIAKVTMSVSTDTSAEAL

| SMILES | IC50 (Cannabinoid receptor 1) [nM] | IC50 (Cannabinoid receptor 2) [nM] | Ratio IC50 (CHO-K1) |
| --- | --- | --- | --- |
| CCNC(=O)c1c(-c2nnc(C(C)(C)C)o2)nn(-c2ccc(Cl)cc2Cl)c1-c1ccc(Cl)cc1 | 12.7 | – | – |
| CCN(C)C(=O)c1c(-c2nnc(C(C)(C)C)o2)nn(-c2ccc(Cl)cc2Cl)c1-c1ccc(Cl)cc1 | 11.5 | – | – |
| CC(C)(C)c1nnc(-c2nn(-c3ccc(Cl)cc3Cl)c(-c3ccc(Cl)cc3)c2C(=O)N2CCCC2)o1 | 93.4 | – | – |
| CC(C)(C)c1nnc(-c2nn(-c3ccc(Cl)cc3Cl)c(-c3ccc(Cl)cc3)c2C(=O)NN2CCCCC2)o1 | 17.2 | – | – |
| CN(C)C(=O)c1c(-c2nnc(C(C)(C)C)o2)nn(-c2ccc(Cl)cc2Cl)c1-c1ccc(Cl)cc1 | 13.4 | – | – |
| CNC(=O)c1c(-c2nnc(C(C)(C)C)o2)nn(-c2ccc(Cl)cc2Cl)c1-c1ccc(Cl)cc1 | 18.3 | – | – |
| CC(C)(C)c1nnc(-c2nn(-c3ccc(Cl)cc3Cl)c(-c3ccc(Cl)cc3)c2C(N)=O)o1 | 23.8 | – | – |
| CCN(CC)C(=O)c1c(-c2nnc(C(C)(C)C)o2)nn(-c2ccc(Cl)cc2Cl)c1-c1ccc(Cl)cc1 | 62.1 | – | – |
| CCCCNC(=O)c1c(-c2nnc(C(C)(C)C)o2)nn(-c2ccc(Cl)cc2Cl)c1-c1ccc(Cl)cc1 | 17.8 | – | – |

These reach a lower IC50 (Cannabinoid receptor 1). Values come first.

| IC50 (Cannabinoid receptor 1) [nM] | IC50 (Cannabinoid receptor 2) [nM] | SMILES | Ratio IC50 (CHO-K1) |
| --- | --- | --- | --- |
| 9.31 | – | CC(C)NC(=O)c1c(-c2nnc(C(C)(C)C)o2)nn(-c2ccc(Cl)cc2Cl)c1-c1ccc(Cl)cc1 | – |
| 7.25 | – | CC(C)(C)c1nnc(-c2nn(-c3ccc(Cl)cc3Cl)c(-c3ccc(Cl)cc3)c2C(=O)NC2CCCC2)o1 | – |
| 5.72 | – | CCCNC(=O)c1c(-c2nnc(C(C)(C)C)o2)nn(-c2ccc(Cl)cc2Cl)c1-c1ccc(Cl)cc1 | – |
| 3.51 | – | CC(=O)CNC(=O)c1c(-c2nnc(C(C)(C)C)o2)nn(-c2ccc(Cl)cc2Cl)c1-c1ccc(Cl)cc1 | – |
| 3.27 | – | CC(C)(C)c1nnc(-c2nn(-c3ccc(Cl)cc3Cl)c(-c3ccc(Cl)cc3)c2C(=O)NC2CC2)o1 | – |
| 1.96 | > 10000 | O=C(Nc1ccccc1)c1c(-c2nnc(C3(c4ccc(Cl)cc4)CC3)o2)nn(-c2ccc(Cl)cc2Cl)c1-c1ccc(Br)cc1 | > 5100 |
| 1.66 | 738 | CC(C)(C)c1nnc(-c2nn(-c3ccc(Cl)cc3Cl)c(-c3ccc(Cl)cc3)c2C(=O)Nc2ccccc2)o1 | 445 |
| 1.47 | 636 | CC(C)(C)c1nnc(-c2nn(-c3ccc(Cl)cc3Cl)c(-c3ccc(Cl)cc3)c2C(=O)Nc2ccccn2)o1 | 433 |
| 1.46 | 374 | CC(C)(C)c1nnc(-c2nn(-c3ccc(Cl)cc3Cl)c(-c3ccc(Br)cc3)c2C(=O)Nc2ccccn2)o1 | 256 |
| 1.35 | 386 | CC(C)(C)c1nnc(-c2nn(-c3ccc(Cl)cc3Cl)c(-c3ccc(Br)cc3)c2C(=O)Nc2ccccc2)o1 | 286 |
